Test results from ChEMBL document CHEMBL1122673, “Synthesis of a novel series of (aryloxy)propanolamines: new selective beta 2-blocking agents” (J Med Chem, 1984).
pEC50: −log10 of the molar value.

How the values were obtained:
Cavia porcellus [1] = species: Cavia porcellus; assay: (§1) In vitro evaluation on guinea pig trachea. EC50 which is the molar concentration required to give 50% inhibition of the isoproterenol response (1x10E-6M) was determined.; assay type: functional; settings: read-out: ED50 (the source's name)
How it was run: (§2)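 Isolated guinea pig tracheal spirals were held at 1.50 g initial tension (resting 0.4–0.6 g) in Tyrode at 37 °C, gassed with O2/CO2 95:5, and contracted with acetylcholine 3 × 10^-6 M. Antagonist was added 15 min before Ach. Isoproterenol 3 × 10^-8 to 3 × 10^-6 M was added at maximal contraction.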

Cavia porcellus [2] = species: Cavia porcellus; assay: as §1; assay type: functional, organism-based
How it was run: as §2, with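 “contraction. EC50 came from four points, with ≥4 preparations per group.” for “contraction.”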

[3] = Compound was determined for heart rate with respect to propanol; assay type: functional
How it was run: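 Urethane-anesthetized animals (1.25 g/kg ip). Carotid blood pressure was recorded, and heart rate was taken from pulse pressure. Three isoproterenol doses (10 µg/kg iv) set the control mean heart-rate rise and diastolic fall. Antagonist was given as four cumulative iv doses, with isoproterenol 10 min after each. The next dose followed return to baseline. Groups of ≥4 animals.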

| SMILES | pEC50 (Cavia porcellus [1]) | pEC50 (Cavia porcellus [2]) | Ratio [3] |
| --- | --- | --- | --- |
| CC(C)(C)NCC(O)COc1cccc2c1[C@]1(O)CCCC[C@H]21 (some centres undefined) | 6.94 |  |  |
| CCCC(=O)Nc1ccc(OCC(O)CNC(C)C)c2c1[C@H]1CCCCC[C@@H]21 (some centres undefined) | 6.47 |  |  |
| CC(C)(C)NCC(O)COc1ccc2c(c1)[C@@H]1CCCC[C@H]21 (some centres undefined) |  | 6.70 |  |
| CC(C)(C)NCC(O)COc1cccc2c1[C@@H]1CCCCC[C@]21O (some centres undefined) | 8.90 |  | 0.42 |
| CC(C)(C)NCC(O)COc1cccc2c1[C@@H]1CCCCC[C@H]21 (some centres undefined) |  | 7.34 | 0.57 |
| COc1ccc(CCNCC(O)COc2cccc3c2[C@@H]2CCCCC[C@]32O)cc1OC (some centres undefined) | 6.59 |  | 0.68 |
| CC(C)(C)NCC(O)COc1ccc2c(c1)[C@@H]1CCCCC[C@H]21 (some centres undefined) | 5.86 |  |  |
| CC(C)NCC(O)COc1cccc2c1[C@@H]1CCCC[C@H]21 (some centres undefined) |  | 7.15 |  |
| CC(C)NCC(O)COc1cccc2c1[C@@H]1CCCCC[C@]21O (some centres undefined) | 8.89 |  | 0.8 |
| COc1ccc(CCNCC(O)COc2cccc3c2[C@@H]2CCCCC[C@H]32)cc1OC (some centres undefined) |  | 5.96 |  |
| CC(C)NCC(O)COc1ccc2ccccc2c1 (centres undefined) | 7.26 |  |  |

The next lines start with results.

| pEC50 (Cavia porcellus [1]) | pEC50 (Cavia porcellus [2]) | SMILES | Ratio [3] |
| --- | --- | --- | --- |
|  | 6.30 | CC(C)NCC(O)COc1ccc2c(c1)[C@@H]1CCCC[C@H]21 (some centres undefined) |  |
| 6.89 |  | CC(C)NCC(O)COc1cccc2c1[C@]1(O)CCCCC[C@H]21 (some centres undefined) |  |
| 8.26 |  | CC(C)(C)NCC(O)COc1cccc2c1[C@]1(O)CCCCC[C@H]21 (some centres undefined) | 0.08 |
|  | 6.38 | CC(C)NCC(O)COc1ccc2c(c1)[C@@H]1CCCCC[C@H]21 (some centres undefined) | 0.02 |
| 5.15 |  | COc1ccc(CCNCC(O)COc2cccc3c2[C@]2(O)CCCCC[C@H]32)cc1OC (some centres undefined) |  |
|  | 8.70 | CC(C)NCC(O)COc1cccc2c1[C@@H]1CCCCC[C@H]21 (some centres undefined) | 0.46 |
